Experimental data published in ChEMBL document CHEMBL1799940, “Isolation and synthesis of antiproliferative eupolauridine alkaloids of Ambavia gerrardii from the Madagascar Dry Forest” (J Nat Prod, 2011).

Columns and labels:
A2780 = assay: Antiproliferative activity against human A2780 cells after 2 days by Alamar Blue assay; type: functional, cell-based; conditions: A2780, 48 h
How it was run: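 Drug-sensitive human ovarian cancer cell line; samples delivered in 1 μL of 100% DMSO per well rather than 20 μL of 1:1 DMSO–H2O. Otherwise run by a previously reported protocol.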

NCI-H460 = assay: Antiproliferative activity against human H460 cells after 96 hrs by Cell Titre-Glo luminescent assay; type: functional, cell-based; conditions: NCI-H460, 96 h

Row | Compound | IC50 (A2780) [µM] | IC50 (NCI-H460) [µM]
1 | COc1ccc2c(c1)-c1c3c-2nccc3cc[n+]1[O-] | 54.3 | > 10
2 | COc1cccc2c1-c1nccc3ccnc(c13)C2=O | 10.3 | 0.57
3 | [O-][n+]1ccc2ccnc3c2c1-c1ccccc1-3 | 3.5 | 1.77
4 | c1ccc2c(c1)-c1nccc3ccnc-2c13 [EUPOLAURIDINE] | 35.7 | > 100
5 | O=C1c2ccccc2-c2nccc3ccnc1c23 [SAMPANGINE] | 0.6 | 0.58

Other lines, results leading:

Row | IC50 (A2780) [µM] | IC50 (NCI-H460) [µM] | Compound
6 | 12.7 | > 10 | Oc1ccc2c(c1)-c1nccc3ccnc-2c13
7 | 11.1 | > 10 | COc1ccc2c(c1)-c1nccc3ccnc-2c13
8 | 50.3 | > 100 | COc1ccc2c(c1)-c1nccc3cc[n+]([O-])c-2c13
